# iPSC survival up: increases survival of single human iPS cells; hiPSC single-cell survival, ATPlite luminescence; 100% = ROCK inhibitor wells, 0% = DMSO; survival enhancement, % at 20 µM; 360,000 tested, 0.044% active; AID 602274; in the data active = survival enhancement above about 18%;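 also: cells exposed to compounds for 16 hours before the ATP read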
# Exocytosis inh: blocks lytic granule exocytosis | TALL-104 LAMP-1 surface exposure, flow cytometry; cells stimulated with thapsigargin and PMA | inhibition, % at 10 µM | 360,000 tested, 0.66% active;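 active = inhibition above about 55%, limit read from the data; inconclusive = no clear call, values can overlap the other calls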
# MC4R antag cAMP: human MC4R antagonism in cAMP assay | P32245 | MC4R-expressing cells, MTII-stimulated cAMP, LANCE TR-FRET | inhibition, % at 6.5 µM | 360,000 tested, 0.48% active | AID 540295;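 active = inhibition above its plate's cutoff, the mean of tested wells on that plate plus 3 SD, cut at about 29% in these data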;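 also: 0% = Melanotan II alone and 100% = Melanotan II plus saturating MCL0020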
#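 system = U2OS cells with stable human MC4R expression | also added = Melanotan II challenge after compound preincubation | dosing = one concentration, 6.5 µM nominal | incubation = compound 30 min, challenge 1 h, detection 1 h | measured by = TR-FRET with Eu-cAMP and labeled anti-cAMP, 671 nm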
# TbMetRS inhib: Trypanosoma brucei MetRS inhibition | purified T. brucei MetRS, ATP depletion, Kinase-Glo luminescence | inhibition, % at 11.9 µM | 360,000 tested, 0.4% active | AID 624268;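 active = inhibition above a per-plate cutoff of the control wells' mean inhibition plus 3 SD, cut at about 5.5% in these data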;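 also: 0% = DMSO wells median and 100% = median of wells with control inhibitor compound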
#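 Measured by: Kinase-Glo luciferase luminescence reporting remaining unconsumed ATP. Material: purified T. brucei MetRS enzyme. Doses: 11.9 µM compound single dose, 0.9% DMSO. Medium: HEPES buffer containing pyrophosphatase, BSA, spermine, DTT. Times: 15 min preincubation, 2 h reaction, all 25 °C. Reagent: methionine, ATP and bulk E. coli tRNA.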
# MC4R ag barr: activates human MC4R beta-arrestin recruitment; P32245; U2OS MC4R beta-arrestin complementation, luminescence; percent of melanotan II response, DMSO zero; activation, % at 8.9 µM; 360,000 tested, 0.98% active;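 active = activation above a per-plate cutoff, the mean activation of sample wells on that plate plus 3 SD, cut at about 8% in these data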
# ABCB6 inh MLPCN: inhibitors of human ABC transporter ABCB6. K562-ABCB6 porphyrin accumulation, flow cytometry, 1 h; stronger effect = lower value. fluorescence ratio to DMSO, % at 10 µM. Q9NP58. AID 602162. 360,000 tested, 0.19% active;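 active = fluorescence ratio to DMSO below 75%, the collection mean minus 3 SD; inconclusive = too few cells collected in the well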;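 also: signal is porphyrin accumulated inside mitochondria; 100% equals median channel fluorescence of DMSO control wells; lower ratio means ABCB6 inhibition with less porphyrin fluorescence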
# Target sequence (Q9NP58 whole entry, looked up): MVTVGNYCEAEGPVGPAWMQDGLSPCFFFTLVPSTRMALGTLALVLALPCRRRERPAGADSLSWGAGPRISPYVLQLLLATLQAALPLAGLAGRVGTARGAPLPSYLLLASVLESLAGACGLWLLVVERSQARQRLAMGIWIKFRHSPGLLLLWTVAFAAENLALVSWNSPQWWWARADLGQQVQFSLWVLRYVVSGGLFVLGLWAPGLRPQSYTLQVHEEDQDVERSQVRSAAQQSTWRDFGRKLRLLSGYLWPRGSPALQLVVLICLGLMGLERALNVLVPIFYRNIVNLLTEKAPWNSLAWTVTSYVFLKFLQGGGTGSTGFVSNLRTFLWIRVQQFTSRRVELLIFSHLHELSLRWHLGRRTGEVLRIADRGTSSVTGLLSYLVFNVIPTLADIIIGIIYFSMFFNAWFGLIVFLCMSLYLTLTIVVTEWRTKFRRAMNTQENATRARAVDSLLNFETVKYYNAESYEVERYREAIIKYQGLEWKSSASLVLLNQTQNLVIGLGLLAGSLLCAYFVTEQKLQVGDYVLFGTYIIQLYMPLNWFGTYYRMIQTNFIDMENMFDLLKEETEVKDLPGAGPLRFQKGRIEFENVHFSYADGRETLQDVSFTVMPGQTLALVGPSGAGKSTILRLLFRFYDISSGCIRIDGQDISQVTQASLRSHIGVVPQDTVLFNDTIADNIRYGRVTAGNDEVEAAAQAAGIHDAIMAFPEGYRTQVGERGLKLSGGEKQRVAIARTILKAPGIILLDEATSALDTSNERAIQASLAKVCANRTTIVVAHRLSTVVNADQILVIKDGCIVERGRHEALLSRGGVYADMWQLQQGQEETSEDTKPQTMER
# MC4R barr conf: human MC4R beta-arrestin agonism confirmation. shares compounds with MC4R ag barr. U2OS MC4R beta-arrestin recruitment, luminescence; scaled DMSO 0%, Melanotan II 100%. activation, % at 8.9 µM. 2,400 tested, 31% active. AID 602192;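 active = mean activation across replicates above the hit cutoff set in the earlier primary screen, cut at about 8% in these data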
# MOR-DOR barr ag: OPRM1-OPRD1 heterodimer agonism counter-screen; shares compounds with MC4R ag barr; U2OS PathHunter beta-arrestin, beta-gal luminescence; percent of deltorphin B response, DMSO zero; activation, % at 9.2 µM; 2,400 tested, 5.8% active; AID 602194;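 active = mean activation across replicates exceeds the hit threshold derived in the earlier primary screen, cut at about 18% in these data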;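 also: 100% = deltorphin B at 0.9 µM final and 0% = DMSO alone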
# * hit, by the source's call; ? = inconclusive; / = not tested or not shown. A selection: hits, their analogues and other compounds. The true share with any hit is near 2.6%.
SMILES,iPSC survival up,Exocytosis inh,MC4R antag cAMP,TbMetRS inhib,MC4R ag barr,ABCB6 inh MLPCN,MC4R barr conf,MOR-DOR barr ag
C=CCOc1ccc(/C=C/C(=O)OCC(=O)NCC2CCCCC2)cc1,1,-7,0,0,12*,104,1,3
NC(c1ccccc1)c1csc(NC(=O)Nc2ccccc2Oc2ccccc2)n1 (centres undefined),-4,14,-4,0,23*,97,35*,13
CCn1nnc2cc(C(=O)O)ccc21,3,-3,2,0,-1,95,/,/
Cc1ccc(NC(=O)c2cc(S(=O)(=O)Nc3ccc(C)cc3)cs2)cc1,0,-2,-3,0,9.6*,99,13*,17
COc1ccc(-c2nc(C#N)c(NCc3ccccc3Cl)o2)cc1OC,12,0,-12,1,13*,101,8,5
Cc1onc(-c2ccccc2Cl)c1C(=O)OCC(=O)N1CCCCC1,0,4,4,0,-2,85,/,/
O=C(Nc1ccc(Br)cc1)c1cccc(S(=O)(=O)Nc2ccccn2)c1,1,-1,1,0,-1,89,/,/
N#Cc1c(C(F)(F)F)cc(Cc2ccccc2)nc1SCC(=O)NCC(=O)O,0,-2,-3,0,-2,97,/,/
O=C(N/N=C/c1cccnc1)C1CC1(c1ccccc1)c1ccccc1 (centres undefined),-2,-4,7,-1,5,100,/,/
CCOc1ccc(-n2c(SCC(=O)Nc3cc(C)on3)nnc2-c2c[nH]c3ccccc23)cc1,-2,0,22,1,5,102,/,/
C/C(=N/OCO/N=C(\C)c1ccccc1F)c1ccccc1F,-1,-2,2,0,9.6*,108,-1,4
COc1cc(-c2cc(NC=O)c3ncc(-c4cccc(C(F)(F)F)c4)n3c2)cc(OC)c1OC,2,9,-28,0,22*,88,19*,8
CCOC(=O)c1c(-c2ccc(C)cc2)csc1NC(=O)c1cccc(N2C(=O)CCC2=O)c1,-1,5,-7,-1,1,96,/,/
COc1ccc(-c2oc3ccc(-c4ccc(OC)nc4)cc3c2C#CC2(O)CCCCC2)cc1,-1,-8,11,-1,13*,102,11*,4
COc1ccc(C(=O)Nc2nnc(Cc3ccccc3)s2)c(OC)c1,0,-2,-10,0,15*,102,-1,7
Cc1ccnc2nc(C(=O)OCC(=O)NC(=O)NCc3ccco3)nn12,2,0,2,-1,-1,100,/,/
Cc1ccc(NC(=S)Nc2ccc3cn[nH]c3c2)cc1C,-1,-1,5,0,-2,103,/,/
Cc1ccc2nc(SCC(=O)c3c[nH]c4ccccc34)[nH]c2c1,0,0,-2,3,12*,126,5,4
Cc1cccc(NC(=O)C2(C)CC3c4ccccc4C2c2ccccc23)c1 (centres undefined),-2,-1,-2,0,17*,99,4,8
COc1ccc(-c2sc3cc(OC)c(OC)cc3c2C#CCO)cc1,2,0,7,0,18*,98,16*,15
CCn1c(SCC(=O)c2ccc(O)c(O)c2)nnc1-c1ccc(C)cc1,-2,-1,2,0,-2,112,/,/
COc1ccc(C)cc1NCc1ccc(OC)c(C)c1OC,-1,1,1,0,1,104,/,/
CCC(C)Sc1ccc(-c2nc3ccc(C)cn3c2NCc2ccccc2)cc1 (centres undefined),-4,1,10,0,12*,99,5,8
CCn1c(CCNC(=O)c2ccc(Cl)c(Cl)c2)nnc1SCCOc1ccc(OC)cc1,2,-2,12,0,11*,85,4,6
CN(Cc1ccccc1)C(=S)NC(=O)c1ccc(-c2ccccc2)cc1,3,12,-4,0,28*,97,-5,2
SMILES,iPSC survival up,Exocytosis inh,MC4R antag cAMP,TbMetRS inhib,MC4R ag barr,ABCB6 inh MLPCN,MC4R barr conf,MOR-DOR barr ag
CC(=O)Oc1ccc2c(c1)CCC1C2CCC2(C)C(OC(C)=O)CCC12 (centres undefined),1,3,2,-1,-1,98,/,/
Cc1cc(C)n(-c2nncn2NC(=O)c2ccc(Cl)cc2O)n1,6,-2,2,0,-1,96,/,/
Cc1ccc(-c2nnn(CC(=O)N(CC(=O)NC3CCCC3)c3ccc(F)c(Cl)c3)n2)o1,1,19,6,-1,10*,96,1,5
COc1cccc(-c2cc(NC=O)c3ncc(-c4ccc(F)c(Cl)c4)n3c2)c1,0,26,8,0,16*,103,10*,6
O=C(NCc1ccccc1)C1=C[C@H](c2ccc(Br)cc2)C[C@H](OCCCCO)O1,-1,0,2,0,-1,98,/,/
CN(Cc1ccccc1)c1ccc(C(CC(N)=O)NC(=O)c2ccc(Br)cc2)cc1[N+](=O)[O-] (centres undefined),0,-8,12,0,-2,93,/,/
COc1ccc2c(c1)c1nc3ccccc3nc1n2Cc1ccc(OC)c(OC)c1,-1,-2,7,-1,11*,102,1,3
CCCCn1c(=O)c(CCC(=O)OCC(=O)Nc2ccc(F)c(Cl)c2)nc2ccccc21,9,-2,9,0,10*,104,6,4
COc1ccccc1CNC(=O)CCc1nnc2ccc(NCCCN3CCCC3=O)nn12,0,1,-1,0,0,102,/,/
Cc1ccnc(Nc2nc(-c3ccc(O)cc3O)cs2)c1,0,17,8,0,18*,100,13*,8
CCCN(CCC)Cc1cc(=O)oc2cc(C)cc(C)c12,2,-5,/,0,/,99,/,/
CCOc1ccc(CCNC(=O)Cn2nc(C)n3cccc3c2=O)cc1OCC,0,-1,6,0,-3,112,/,/
O=C1CC(Sc2nnc(-c3ccccc3O)o2)C(=O)N1c1ccccc1 (centres undefined),-1,30,18,0,2,99,/,/
COc1ccc(-c2cc(NC=O)c3ncc(-c4cccc(C(F)(F)F)c4)n3c2)cc1OC,3,4,-9,0,36*,115,27*,6
CC(=O)c1cccc(NS(=O)(=O)c2ccc(N/C=C\C(=O)c3ccc(C)cc3)cc2)c1,-1,4,6,-1,30*,99,0,5
